Assays:
[1] = target: T1, Coagulation factor X (Homo sapiens, UniProt P00742); experiment: (§1) In vitro inhibitory activity against Coagulation factor X
How it was run: (§2)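 Ki from the dependence of initial rate on inhibitor concentration. Proteinase (human FXa, or bovine trypsin) equilibrated with inhibitor, then chromogenic substrate added. p-Nitroaniline release followed as the absorbance increase at 405 nm.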

[2] = target: Prothrombin (Homo sapiens, UniProt P00734); experiment: In vitro inhibitory activity against human thrombin(IIa)
[3] = target: T2, Serine protease 1 (Bos taurus, UniProt P00760); experiment: In vitro inhibitory activity against bovine trypsin; how it was run: as §2
T2 sequence (P00760 whole entry): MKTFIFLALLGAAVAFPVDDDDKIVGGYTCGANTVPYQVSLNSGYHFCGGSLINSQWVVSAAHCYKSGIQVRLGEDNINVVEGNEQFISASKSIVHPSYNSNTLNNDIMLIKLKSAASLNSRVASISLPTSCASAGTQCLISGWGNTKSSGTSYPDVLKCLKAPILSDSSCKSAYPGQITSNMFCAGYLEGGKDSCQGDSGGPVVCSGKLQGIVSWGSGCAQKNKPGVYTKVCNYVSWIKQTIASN

[4] = Partition coefficient (logP); assay type: physicochemical; settings: octanol/water
[5] = Oral bioavailability in rat; assay type: ADME, organism-based; settings: in vivo
How it was run: (§3)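 Rats were anesthetized and fitted with catheters in the left jugular vein (dosing) and left carotid artery (sampling). Next day, conscious rats were dosed iv at 2 mpk or orally by gastric lavage at 10 mpk. Blood was drawn before dosing and at increasing times after. Plasma inhibitor levels gave concentration–time curves. F was derived by comparing dose-normalized AUCs from oral and iv dosing.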

[6] = pKa was determined; assay type: physicochemical
[7] = target: T1, Coagulation factor X; experiment: as §1; remark: listed apart in the source
How it was run: (§4)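 Ki values for bovine trypsin and human factor Xa came from the inhibitor-concentration dependence of the initial rate of p-nitroaniline release. Enzyme and inhibitor were equilibrated first, then chromogenic substrate was added, and the rate of absorbance increase at 405 nm was followed.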

[8] = Maximum plasma concentration after p.o. (10 mpk) administration in rats.; assay type: ADME, organism-based; parameters: route oral; settings: rat, po, 10 mg/kg; how it was run: as §3
[9] = Maximum time of retention in plasma, after peroral (10 mpk) administration in rats.; assay type: ADME, organism-based; settings: rat, po, 10 mg/kg; how it was run: as §3
[10] = Half life in rats; assay type: ADME, organism-based; settings: rat, in vivo; how it was run: as §3
[11] = Clearance values in rats after iv administration.; assay type: ADME, organism-based; settings: rat, in vivo; how it was run: as §3
[12] = target: T2, Serine protease 1; experiment: In vitro iinhibitory activity against bovine trypsin; how it was run: as §4

T1 sequence (P00742 41-179 limits assumed): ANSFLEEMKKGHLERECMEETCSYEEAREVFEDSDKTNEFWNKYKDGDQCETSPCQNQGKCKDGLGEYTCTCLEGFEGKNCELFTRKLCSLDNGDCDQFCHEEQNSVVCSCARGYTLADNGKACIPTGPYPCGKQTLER
T1 sequence (P00742 235-488 limits assumed): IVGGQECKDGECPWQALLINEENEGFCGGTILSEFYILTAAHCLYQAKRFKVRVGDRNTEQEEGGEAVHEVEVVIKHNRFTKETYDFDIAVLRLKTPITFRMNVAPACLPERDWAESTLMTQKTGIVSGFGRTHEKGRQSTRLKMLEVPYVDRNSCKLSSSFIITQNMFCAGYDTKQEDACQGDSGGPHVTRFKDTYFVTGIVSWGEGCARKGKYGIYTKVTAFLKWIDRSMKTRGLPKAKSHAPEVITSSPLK

Ki [1]	Ki [2]	Ki [3]	SMILES	other results
230 µM	0.38 µM	284 µM	O=C(NCc1cccnc1)[C@@H]1CCCN1C(=O)[C@@H](Cc1ccc(Cl)c(Cl)c1)NS(=O)(=O)Cc1ccccc1	–
240 µM	0.01 µM	8.3 µM	Cc1cc(N)nc(C)c1CNC(=O)[C@@H]1CCCN1C(=O)[C@H](N)C(c1ccccc1)c1ccccc1	–
> 200 µM	0.0076 µM	1.3 µM	CC(C)(C)OC(=O)N[C@@H](C(=O)N1CCC[C@H]1C(=O)NCc1ccc(N)nc1)C(c1ccccc1)c1ccccc1	–
> 1000 µM	–	11 µM	CN[C@H](Cc1ccccc1)C(=O)N1CCC[C@H]1C(=O)NC[C@H]1CC[C@H](N)CC1	logP [4]: -1.68; bioavailability [5]: 1%; pKa [6]: 10.2
> 200 µM	0.51 µM	31 µM	O=C(NCc1ccncc1)[C@@H]1CCCN1C(=O)[C@@H](Cc1ccc(Cl)c(Cl)c1)NS(=O)(=O)Cc1ccccc1	–
> 100 µM	0.9 µM	> 100 µM	CC(C)(C)OC(=O)N[C@@H](C(=O)N1CCC[C@H]1C(=O)NCc1csc(N)n1)C(c1ccccc1)c1ccccc1	–
> 100 µM	0.36 µM	767 µM	Nc1nc(CNC(=O)[C@@H]2CCCN2C(=O)[C@@H](Cc2ccc(Cl)c(Cl)c2)NS(=O)(=O)Cc2ccccc2)cs1	–
27 µM	0.56 µM	45 µM	CC(C)(C)OC(=O)N[C@@H](C(=O)N1CCC[C@H]1C(=O)NCc1csc(N)c1)C(C1CCCCC1)C1CCCCC1	–
94 µM	0.012 µM	5.4 µM	Nc1ccc(CNC(=O)[C@@H]2CCCN2C(=O)[C@H](N)C(c2ccccc2)c2ccccc2)cn1	–
> 100 µM	0.07 µM	144 µM	Nc1nc(CNC(=O)[C@@H]2CCCN2C(=O)[C@H](N)C(C2CCCCC2)C2CCCCC2)cs1	–
–	0.13 µM	56 µM	Nc1cc(CNC(=O)[C@@H]2CCCN2C(=O)[C@@H](Cc2ccc(Cl)c(Cl)c2)NS(=O)(=O)Cc2ccccc2)cs1	Ki [7]: > 100 µM
52 µM	0.011 µM	8.9 µM	Cc1cc(N)nc(C)c1CNC(=O)[C@@H]1CCCN1C(=O)[C@@H](Cc1ccc(Cl)c(Cl)c1)NS(=O)(=O)Cc1ccccc1	–
16 µM	0.0022 µM	1.5 µM	Cc1cc(N)nc(C)c1CNC(=O)[C@@H]1CCCN1C(=O)[C@H](NC(=O)OC(C)(C)C)C(C1CCCCC1)C1CCCCC1	–
160 µM	0.0036 µM	2.5 µM	Cc1cc(N)nc(C)c1CNC(=O)[C@@H]1CCCN1C(=O)[C@H](NC(=O)OC(C)(C)C)C(c1ccccc1)c1ccccc1	Cmax [8]: 610 nM; logP [4]: 1.65; Tmax [9]: 53 min; bioavailability [5]: 40%; half-life [10]: 50 min; clearance [11]: 76 mL/min/kg
7.6 µM	0.003 µM	0.43 µM	Nc1ccc(CNC(=O)[C@@H]2CCCN2C(=O)[C@@H](Cc2ccc(Cl)c(Cl)c2)NS(=O)(=O)Cc2ccccc2)cn1	–
4.4 µM	0.003 µM	0.657 µM	CC(C)(C)OC(=O)N[C@@H](C(=O)N1CCC[C@H]1C(=O)NCc1ccc(N)nc1)C(C1CCCCC1)C1CCCCC1	Cmax [8]: 1430 nM; logP [4]: > 3.35; Tmax [9]: 120 min; bioavailability [5]: 60%; half-life [10]: 35 min; pKa [6]: 6.5; clearance [11]: 27 mL/min/kg
> 100 µM	0.35 µM	277 µM	Nc1nc(CNC(=O)[C@@H]2CCCN2C(=O)[C@H](N)C(c2ccccc2)c2ccccc2)cs1	–
420 µM	3.7 µM	233 µM	CC(C)(C)OC(=O)N[C@H](Cc1ccccc1)C(=O)N1CCC[C@H]1C(=O)NCc1ccc(N)cc1	–
> 100 µM	0.35 µM	–	CC(C)(C)OC(=O)N[C@@H](C(=O)N1CCC[C@H]1C(=O)NCc1csc(N)n1)C(C1CCCCC1)C1CCCCC1	Ki [12]: 52 µM
10 µM	–	12 µM	Nc1ccc(CNC(=O)[C@@H]2CCCN2C(=O)[C@@H](Cc2ccc(Cl)c(Cl)c2)NS(=O)(=O)Cc2ccccc2)cc1	Cmax [8]: 660 nM; logP [4]: > 3.68; Tmax [9]: 53 min; bioavailability [5]: 35%; half-life [10]: 20 min; pKa [6]: 4.8; clearance [11]: 71 mL/min/kg
160 µM	–	3 µM	Cc1cc(N)nc(C)c1CNC(=O)[C@@H]1CCCN1C(=O)[C@H](N)C(C1CCCCC1)C1CCCCC1	–
8.3 µM	0.00082 µM	1.2 µM	Nc1ccc(CNC(=O)[C@@H]2CCCN2C(=O)[C@H](N)C(C2CCCCC2)C2CCCCC2)cn1	Cmax [8]: 530 nM; logP [4]: 2.21; Tmax [9]: 26 min; bioavailability [5]: 76%; half-life [10]: 102 min; pKa [6]: 6.2; clearance [11]: > 200 mL/min/kg
14 µM	0.11 µM	384 µM	O=C(NCc1ccccc1)[C@@H]1CCCN1C(=O)[C@@H](Cc1ccc(Cl)c(Cl)c1)NS(=O)(=O)Cc1ccccc1	–
